In ChEMBL document CHEMBL1136736, “In vitro and in vivo antitumor properties of tetrakis((trishydroxy- methyl)phosphine)gold(I) chloride” (J Med Chem, 2003):

Tests used:
Type in all cases: functional, cell-based
[1] = system: LNCaP; experiment: Growth inhibition of LNCaP cell line at 2.74 nM derived from prostate cancer; settings: Homo sapiens
Procedure, shortened: (§1)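 Tumor cells were exposed to the compound added as a methanol solution and cultured in a 5% CO2 incubator for 7 days (4 days for some table entries). Cells were counted, and percent growth inhibition = (mean control count − mean treated count)/mean control count × 100.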

[2] = system: HCT-15; experiment: Growth inhibition of HCT-15 cell line at 2.74 nM derived from human colon carcinoma; procedure, shortened: as §1
[3] = system: AGS; experiment: Growth inhibition of AGS cell line at 0.54 nM derived from human gastric carcinoma; settings: Stomach; procedure, shortened: as §1
[4] = system: AGS; experiment: Growth inhibition of AGS cell line at 13.72 nM derived from human gastric carcinoma; settings: Stomach; procedure, shortened: as §1
[5] = system: HCT-15; experiment: Growth inhibition of HCT-15 cell line at 13.72 nM derived from human colon carcinoma; procedure, shortened: as §1
[6] = system: HCT-15; experiment: Growth inhibition of HCT-15 cell line at 0.54 nM derived from human colon carcinoma; procedure, shortened: as §1
[7] = system: LNCaP; experiment: Growth inhibition of LNCaP cell line at 13.72 nM derived from prostate cancer; settings: Homo sapiens; procedure, shortened: as §1
[8] = system: LNCaP; experiment: Growth inhibition of LNCaP cell line at 0.54 nM derived from prostate cancer; settings: Homo sapiens; procedure, shortened: as §1
[9] = system: PC-3; experiment: Growth inhibition of PC-3 cell line at 13.72 nM derived from prostate cancer; settings: Homo sapiens; procedure, shortened: as §1
[10] = system: AGS; experiment: Growth inhibition of AGS cell line at 2.74 nM derived from human gastric carcinoma; settings: Stomach; procedure, shortened: as §1

Substance: TETRAKIS((TRISHYDROXYMETHYL) PHOSPHINE)GOLD(I) CHLORIDE
- inhibition [1]: 59.2%
- inhibition [2]: 58.3%
- inhibition [3]: 10.2%
- inhibition [4]: 59.5%
- inhibition [5]: 87.5%
- inhibition [6]: 22.5%
- inhibition [7]: 83.9%
- inhibition [8]: 47.4%
- inhibition [9]: 27%
- inhibition [10]: 17.4%
